{"source": "paper PMC7821153", "about": "(Chemical Biology & Drug Design, 2020)", "type_in_all_cases": "cell-based", "key": {"[1]": {"system": "HIV-1 RT-resistant mutant K101E/M184I", "assay": "Single-round infectivity assay, K101E/M184I", "conditions": "read-out: EC50 K101E/M184I; single-round infection, n = 3", "procedure,_shortened": "(§1)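 Single-round infection with the HIV-1-based vector pNLNgoMIVR-ΔENV.LUC (Env-deleted, luciferase-carrying) bearing the indicated RT mutation(s), used to derive EC50. The mutant vectors are previously described constructs.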"}, "[2]": {"system": "HIV-1 NNRTI-resistant mutant K103N", "assay": "Single-round infectivity assay, K103N", "conditions": "Human immunodeficiency virus 1, read-out: EC50 K103N", "procedure,_shortened": "as §1"}, "[3]": {"system": "HIV-1 NNRTI-resistant mutant K103N/P225H", "assay": "Single-round infectivity assay, K103N/P225H", "conditions": "Human immunodeficiency virus 1, read-out: EC50 K103N/P225H", "procedure,_shortened": "as §1"}, "[4]": {"system": "HIV-1 RT-resistant mutant E40K", "assay": "Single-round infectivity assay, E40K", "conditions": "read-out: EC50 E40K; single-round infection, n = 3", "procedure,_shortened": "as §1"}, "[5]": {"system": "HIV-1 NNRTI-resistant mutant Y181C", "assay": "Single-round infectivity assay, Y181C", "conditions": "Human immunodeficiency virus 1, read-out: EC50 Y181C", "procedure,_shortened": "as §1"}, "[6]": {"system": "HIV-1 NNRTI-resistant mutant Y188L", "assay": "Single-round infectivity assay, Y188L", "conditions": "Human immunodeficiency virus 1, read-out: EC50 Y188L", "procedure,_shortened": "as §1"}, "[7]": {"system": "HIV-1 NNRTI-resistant mutant G190S", "assay": "Single-round infectivity assay, G190S", "conditions": "read-out: EC50 G190S; single-round infection, n = 3", "procedure,_shortened": "as §1"}, "[8]": {"system": "HIV-1 RT-resistant mutant D67E", "assay": "Single-round infectivity assay, D67E", "conditions": "read-out: EC50 D67E; single-round infection, n = 3", "procedure,_shortened": "as §1"}, "[9]": {"system": "HIV-1 RT-resistant mutant K101E/M184V", "assay": "Single-round infectivity assay, K101E/M184V", "conditions": "read-out: EC50 K101E/M184V; single-round infection, n = 3", "procedure,_shortened": "as §1"}, "[10]": {"system": "HIV-1 NNRTI-resistant mutant P236L", "assay": "Single-round infectivity assay, P236L", "conditions": "read-out: EC50 P236L; single-round infection, n = 3", "procedure,_shortened": "as §1"}, "[11]": {"system": "HIV-1 NNRTI-resistant mutant E138K", "assay": "Single-round infectivity assay, E138K", "conditions": "Human immunodeficiency virus 1, read-out: EC50 E138K", "procedure,_shortened": "as §1"}, "[12]": {"system": "HIV-1 NNRTI-resistant mutant V106A/G190A/F227L", "assay": "Single-round infectivity assay, V106A/G190A/F227L", "conditions": "Human immunodeficiency virus 1, read-out: EC50 V106A/G190A/F227L", "procedure,_shortened": "as §1"}, "[13]": {"assay": "Cellular cytotoxicity, ATP-dependent luminescence assay", "procedure,_shortened": "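Cytotoxicity measured by ATP-dependent luminescence, with CC50 derived. Values are from three independent experiments (n = 3), and standard deviations are reported.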"}, "[14]": {"system": "HIV-1 RT-resistant mutant K101E", "assay": "Single-round infectivity assay, K101E", "conditions": "Human immunodeficiency virus 1, read-out: EC50 K101E", "procedure,_shortened": "as §1"}, "[15]": {"system": "HIV-1 NNRTI-resistant mutant L100I/K103N", "assay": "Single-round infectivity assay, L100I/K103N", "conditions": "Human immunodeficiency virus 1, read-out: EC50 L100I/K103N", "procedure,_shortened": "as §1"}, "WT HIV-1": {"system": "WT HIV-1", "assay": "Single-round infectivity assay, WT RT vector", "procedure,_shortened": "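Single-round infection with an HIV-1-based vector (pNLNgoMIVR-ΔENV.LUC, Env-deleted, luciferase-carrying) with wild-type RT, used to derive EC50. Therapeutic index is calculated from CC50 (ATP-dependent luminescence assay) and wild-type EC50. Three independent experiments (n = 3), with standard deviations.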"}, "[16]": {"system": "HIV-1 NNRTI-resistant mutant H221Y", "assay": "Single-round infectivity assay, H221Y", "conditions": "Human immunodeficiency virus 1, read-out: EC50 H221Y", "procedure,_shortened": "as §1"}, "[17]": {"system": "HIV-1 NNRTI-resistant mutant G190A", "assay": "Single-round infectivity assay, G190A", "conditions": "read-out: EC50 G190A; single-round infection, n = 3", "procedure,_shortened": "as §1"}, "[18]": {"system": "HIV-1 NNRTI-resistant mutant K103N/Y181C", "assay": "Single-round infectivity assay, K103N/Y181C", "conditions": "Human immunodeficiency virus 1, read-out: EC50 K103N/Y181C", "procedure,_shortened": "as §1"}, "[19]": {"system": "HIV-1 DOR-resistant mutant L234I", "assay": "Single-round infectivity assay, L234I", "conditions": "read-out: EC50 L234I; single-round infection, n = 3", "procedure,_shortened": "as §1"}, "[20]": {"system": "HIV-1 RT-resistant mutant M184V", "assay": "Single-round infectivity assay, M184V", "conditions": "read-out: EC50 M184V; single-round infection, n = 3", "procedure,_shortened": "as §1"}, "[21]": {"system": "HIV-1 NNRTI-resistant mutant L100I", "assay": "Single-round infectivity assay, L100I", "conditions": "Human immunodeficiency virus 1, read-out: EC50 L100I", "procedure,_shortened": "as §1"}, "[22]": {"system": "HIV-1 NNRTI-resistant mutant M230L", "assay": "Single-round infectivity assay, M230L", "conditions": "Human immunodeficiency virus 1, read-out: EC50 M230L", "procedure,_shortened": "as §1"}}, "data": [{"smiles": "Cc1cc(/C=C/C#N)cc(C)c1-n1cnc2cnc(Nc3ccc4cc(C#N)ccc4c3)nc21", "note": "[Compound 10, (E)‐6‐((9‐(4‐(2‐cyanovinyl)‐2,6‐dimethylphenyl)‐9H‐purin‐2‐yl)amino)‐2‐naphthonitrile]", "values": [{"measurement": "EC50", "setting": "[1]", "result": "14 ± 0.1", "unit": "nM"}, {"measurement": "EC50", "setting": "[2]", "result": "24.5 ± 4.9", "unit": "nM"}, {"measurement": "EC50", "setting": "[3]", "result": "103 ± 8.1", "unit": "nM"}, {"measurement": "EC50", "setting": "[4]", "result": "4.2 ± 0.7", "unit": "nM"}, {"measurement": "EC50", "setting": "[5]", "result": "47.7 ± 7.8", "unit": "nM"}, {"measurement": "EC50", "setting": "[6]", "result": "180 ± 14.7", "unit": "nM"}, {"measurement": "EC50", "setting": "[7]", "result": "2.1 ± 0.1", "unit": "nM"}, {"measurement": "EC50", "setting": "[8]", "result": "10 ± 1.9", "unit": "nM"}, {"measurement": "EC50", "setting": "[9]", "result": "4.7 ± 0.8", "unit": "nM"}, {"measurement": "EC50", "setting": "[10]", "result": "1.6 ± 0.1", "unit": "nM"}, {"measurement": "EC50", "setting": "[11]", "result": "32.7 ± 4.4", "unit": "nM"}, {"measurement": "EC50", "setting": "[12]", "result": "7 ± 0.5", "unit": "nM"}, {"measurement": "CC50", "setting": "[13]", "result": "10800 ± 1200", "unit": "nM"}, {"measurement": "EC50", "setting": "[14]", "result": "13.4 ± 1", "unit": "nM"}, {"measurement": "EC50", "setting": "[15]", "result": "386 ± 19.9", "unit": "nM"}, {"measurement": "EC50", "setting": "WT HIV-1; Human immunodeficiency virus 1, read-out: EC50 WT", "result": "2.3 ± 0.2", "unit": "nM"}, {"measurement": "TI (therapeutic index)", "setting": "WT HIV-1; calculated from CC50 and WT EC50", "result": "4,696"}, {"measurement": "EC50", "setting": "[16]", "result": "3.4 ± 0.3", "unit": "nM"}, {"measurement": "EC50", "setting": "[17]", "result": "1.6 ± 0.3", "unit": "nM"}, {"measurement": "EC50", "setting": "[18]", "result": "468 ± 88.8", "unit": "nM"}, {"measurement": "EC50", "setting": "[19]", "result": "2.3 ± 0.2", "unit": "nM"}, {"measurement": "EC50", "setting": "[20]", "result": "3.1 ± 0.4", "unit": "nM"}, {"measurement": "EC50", "setting": "[21]", "result": "24.2 ± 6.1", "unit": "nM"}, {"measurement": "EC50", "setting": "[22]", "result": "33.8 ± 2.7", "unit": "nM"}]}]}
